Calls of active or inactive are those of the source. No cut-off for these calls is given here.

The results in this text go back to ChEMBL document CHEMBL2086305 (Eur J Med Chem, 2012).

The nature of data set [1]: Antiplatelet activity against rabbit platelets assessed as inhibition of thrombin-induced platelet aggregation. Conditions: Oryctolagus cuniculus. Format: functional, cell-based.
In data set [2] the test system is Rattus norvegicus. The data set can be described thus: Antithrombotic activity in Sprague-Dawley rat venous thrombosis model assessed as thrombus dry weight administered via gastric tube qd for 3 days after 2 hrs of last post dose.
The subject of data set [3] is Rattus norvegicus. Briefly: Drug metabolism in Sprague-Dawley rat plasma assessed as dabigatran level at 20 mg/kg, administered via gastric tube after 1 hr. Format: ADME, organism-based. Conditions: in vivo, po. Details: dose 20 mg/kg. An outline of the steps:
(§1)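 Female Sprague-Dawley rats received 20 mg/kg. Whole blood was collected at 0.167–6 h and mixed with 4% formic acid. Samples were precipitated with acetonitrile and stored at −70 °C.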

The subject of data set [4] is Rattus norvegicus. The data set can be described thus: Toxicity in Sprague-Dawley rat assessed as adverse effect at 20 mg/kg, administered via gastric tube. Format: organism-based. The arrangement: dose 20 mg/kg. Conditions: in vivo, po.
Data set [5] deals with Rattus norvegicus. The data set can be described thus: Drug metabolism in Sprague-Dawley rat plasma assessed as HTMP level at 20 mg/kg, administered via gastric tube after 2 hrs. The class given is ADME, organism-based. The arrangement: dose 20 mg/kg. Conditions: in vivo, po. In a few lines: as §1
For data set [6], the system named is Rattus norvegicus. Briefly: Drug metabolism in Sprague-Dawley rat plasma assessed as HTMP level at 20 mg/kg, administered via gastric tube after 0.167 hrs. The class given is ADME, organism-based. Details: dose 20 mg/kg. The conditions noted are these: in vivo, po. In a few lines:
as §1

Data set [7] has as its system Rattus norvegicus. The data set can be described thus: Drug metabolism in Sprague-Dawley rat plasma assessed as HTMP level at 20 mg/kg, administered via gastric tube after 0.5 hrs. The class given is ADME, organism-based. Conditions: in vivo, po. Details: dose 20 mg/kg. An outline of the steps: as §1
Data set [8] has as its system Rattus norvegicus. The data set can be described thus: Drug metabolism in Sprague-Dawley rat plasma assessed as dabigatran level at 20 mg/kg, administered via gastric tube after 0.25 hrs. The class given is ADME, organism-based. The conditions noted are these: in vivo, po. The arrangement: dose 20 mg/kg. In a few lines: as §1
For data set [9], the system named is Rattus norvegicus. The data set can be described thus: Drug metabolism in Sprague-Dawley rat plasma assessed as dabigatran level at 20 mg/kg, administered via gastric tube after 0.167 hrs. Format: ADME, organism-based. Details: dose 20 mg/kg. Conditions: in vivo, po. An outline of the steps:
as §1

The subject of data set [10] is Rattus norvegicus. Briefly: Drug metabolism in Sprague-Dawley rat plasma assessed as dabigatran level at 20 mg/kg, administered via gastric tube after 0.5 hrs. The class given is ADME, organism-based. Details: dose 20 mg/kg. The conditions noted are these: in vivo, po. An outline of the steps:
as §1

Data set [11] deals with Rattus norvegicus. The data set can be described thus: Drug metabolism in Sprague-Dawley rat plasma assessed as dabigatran level at 20 mg/kg, administered via gastric tube after 1.5 hrs. Format: ADME, organism-based. The arrangement: dose 20 mg/kg. Conditions: in vivo, po. An outline of the steps:
as §1

Data set [12] deals with Rattus norvegicus. The data set can be described thus: Drug metabolism in Sprague-Dawley rat plasma assessed as HTMP level at 20 mg/kg, administered via gastric tube after 1.5 hrs. The arrangement: dose 20 mg/kg. Format: ADME, organism-based. Conditions: in vivo, po. In a few lines: as §1
For data set [13], the system named is Rattus norvegicus. The data set can be described thus: Drug metabolism in Sprague-Dawley rat plasma assessed as HTMP level at 20 mg/kg, administered via gastric tube after 4 hrs. The class given is ADME, organism-based. Details: dose 20 mg/kg. Conditions: in vivo, po. In a few lines: as §1
Data set [14] in a line: (§2) Antiplatelet activity against rabbit platelets assessed as inhibition of ADP-induced platelet aggregation. The conditions noted are these: Oryctolagus cuniculus. Format: functional, cell-based.
Data set [15] relates to Rattus norvegicus. The data set can be described thus: Drug metabolism in Sprague-Dawley rat plasma assessed as HTMP level at 20 mg/kg, administered via gastric tube after 6 hrs. Format: ADME, organism-based. Details: dose 20 mg/kg. Conditions: in vivo, po. An outline of the steps:
as §1

In data set [16] the test system is Rattus norvegicus. The data set can be described thus: Drug metabolism in Sprague-Dawley rat plasma assessed as dabigatran level at 20 mg/kg, administered via gastric tube after 4 hrs. The class given is ADME, organism-based. Details: dose 20 mg/kg. Conditions: in vivo, po. In a few lines: as §1
In data set [17] the test system is Rattus norvegicus. Briefly: Drug metabolism in Sprague-Dawley rat plasma assessed as HTMP level at 20 mg/kg, administered via gastric tube after 0.25 hrs. Conditions: in vivo, po. Format: ADME, organism-based. The arrangement: dose 20 mg/kg. In a few lines:
as §1

For data set [18], the system named is Rattus norvegicus. The data set can be described thus: Drug metabolism in Sprague-Dawley rat plasma assessed as dabigatran level at 20 mg/kg, administered via gastric tube after 2 hrs. The class given is ADME, organism-based. Details: dose 20 mg/kg. The conditions noted are these: in vivo, po. In a few lines: as §1
Data set [19] deals with Rattus norvegicus. The data set can be described thus: Drug metabolism in Sprague-Dawley rat plasma assessed as dabigatran level at 20 mg/kg, administered via gastric tube after 6 hrs. Format: ADME, organism-based. Details: dose 20 mg/kg. The conditions noted are these: in vivo, po. In a few lines:
as §1

The test system of data set [20] is Rattus norvegicus. Briefly: Drug metabolism in Sprague-Dawley rat plasma assessed as HTMP level at 20 mg/kg, administered via gastric tube after 1 hr. The conditions noted are these: in vivo, po. The arrangement: dose 20 mg/kg. Format: ADME, organism-based. An outline of the steps: as §1
For another data set, the system named is Platelet. The description is as §2. Format: functional, cell-based. Conditions: Oryctolagus cuniculus.

By IC50 is commonly meant the concentration that gives 50% inhibition. As to `CCOC(=O)/N=C(/N)c1ccc(NCc2nc3cc(C(=O)N(CCC(=O)OCc4nc(C)c(C)nc4C)c4ccccn4)ccc3n2C)cc1`, in data set [1], the IC50 was 0.218 µM.
Same read-out and setting: the same measure for `Cc1nc(C)c(COC(=O)CCN(C(=O)c2ccc3c(c2)nc(CNc2ccc(/C(N)=N\C(=O)OCc4ccccc4)cc2)n3C)c2ccccn2)nc1C`: 0.292 µM.
A word on the ED50: it is the midpoint of the dose-response relation. As for `Cc1nc(C)c(COC(=O)CCN(C(=O)c2ccc3c(c2)nc(CNc2ccc(/C(N)=N\C(=O)OC(C)(C)C)cc2)n3C)c2ccccn2)nc1C`, the IC50 in data set [1] is 0.00313 µM. Moreover, in the data set with Rattus norvegicus [2], the median effective dose (ED50) stood at 1.8 mg/kg.
As to `CCCCCCOC(=O)/N=C(/N)c1ccc(NCc2nc3cc(C(=O)N(CCC(=O)OCc4nc(C)c(C)nc4C)c4ccccn4)ccc3n2C)cc1`, the Drug metabolism in the data set on Rattus norvegicus [3] came out at 264 ng/mL; in the data set with Rattus norvegicus [5], 430 ng/mL; with Rattus norvegicus [6], 423 ng/mL; in the data set with Rattus norvegicus [7], 1075 ng/mL; in the data set with Rattus norvegicus [8] it was 245 ng/mL; in the data set on Rattus norvegicus [9] it was 109 ng/mL. In addition, the Drug metabolism with Rattus norvegicus [10] is 252 ng/mL; in the data set with Rattus norvegicus [11] it was 164 ng/mL; with Rattus norvegicus [12], 495 ng/mL; in the data set on Rattus norvegicus [13], 188 ng/mL; in the data set with Rattus norvegicus [15] it was 93.3 ng/mL; in the data set on Rattus norvegicus [16] it was 67.3 ng/mL. Further, the Drug metabolism came to 955 ng/mL with Rattus norvegicus [17], 152 ng/mL with Rattus norvegicus [18], 18.2 ng/mL in the data set on Rattus norvegicus [19] and 938 ng/mL with Rattus norvegicus [20]. Besides, in the data set on Rattus norvegicus [4], the Activity result is listed as “Non-toxic”. For the same compound, the concentration for half-maximal inhibition (IC50) was found to be 4030 µM in data set [14] and 0.0381 µM in [1]. In addition, in the data set with Rattus norvegicus [2], the median effective dose (ED50) is 2.1 mg/kg.
As for `Cc1nc(C)c(COC(=O)CCN(C(=O)c2ccc3c(c2)nc(CNc2ccc(/C(N)=N\C(=O)OC(C)C)cc2)n3C)c2ccccn2)nc1C`, the IC50 in data set [1] worked out at 0.295 µM.
On the same count and under the same terms, the same measure for `COC(=O)/N=C(/N)c1ccc(NCc2nc3cc(C(=O)N(CCC(=O)OCc4nc(C)c(C)nc4C)c4ccccn4)ccc3n2C)cc1`: 0.287 µM.
On to `Cc1nc(C)c(CO)nc1C`, for which the IC50 in data set [14] came out at 1670 µM; in data set [1] it was 8410 µM. Besides, the 50% effective dose (ED50) in the data set on Rattus norvegicus [2] was found to be 42.6 mg/kg.
As to `CCCCCCOC(=O)NC(=N)c1ccc(NCc2nc3cc(C(=O)N(CCC(=O)OCC)c4ccccn4)ccc3n2C)cc1` [DABIGATRAN ETEXILATE], the inhibition result in the data set on Platelet is “inactive”. Moreover, in data set [1], the IC50 came to 0.326 µM. The median effective dose (ED50) in the data set with Rattus norvegicus [2] came to 4.4 mg/kg.
`CCCCCOC(=O)/N=C(/N)c1ccc(NCc2nc3cc(C(=O)N(CCC(=O)OCc4nc(C)c(C)nc4C)c4ccccn4)ccc3n2C)cc1`: in [1], the IC50 came out at 0.0728 µM.
